Values after ≈ are worked out from the molar mass of the structure shown. Active and inactive are the calls of the source. No cut-off for these calls is given here.
How the values were obtained:
[1] = Toxicity in Homo sapiens (human) RBCs assessed as hemolytic activity at 100 uM; assay type: cell-based; conditions: erythrocyte
[2] = Toxicity in Homo sapiens (human) RBCs assessed as hemolytic activity; assay type: cell-based; conditions: erythrocyte
Penicillium digitatum [3] = test: Antimicrobial activity against Penicillium digitatum PHI-26 assessed as inhibition of orange postharvest decay progression progression at 2 uM pre-incubated with fungus for 16 hr measured 7 days post fungal inoculation by orange fruit decay assay; assay type: functional
Outline: (§1)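 Orange fruit inoculation (Navelina, Navelate or Lanelate). Each fruit was wounded about 3 mm deep at four equatorial sites. 5 µL of inoculum (10^4 conidia mL-1 with peptide in water, preincubated 16 h at room temperature) went into each wound. Peptide was tested at 32 µM, from 4 to 64 µM, or from 1 to 4 µM. Fruit was held at 20 °C and 90% RH. Infected wounds were scored at 3, 5 and 7 dpi. Three replicas of five fruits each; Tukey mean separation.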

Penicillium digitatum [4] = test: Antimicrobial activity against Penicillium digitatum PHI-26 assessed as inhibition of orange postharvest decay progression progression at 4 uM pre-incubated with fungus for 16 hr measured 7 days post fungal inoculation by orange fruit decay assay; assay type: functional, organism-based; outline: as §1
Penicillium digitatum [5] = test: Fungicidal activity against Penicillium digitatum PHI-26 conidia assessed as reduction in conidia viability at 4 uM incubated for 16 hr by colony count assay relative to untreated control; assay type: functional
Outline: (§2)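 P. digitatum conidia (10^4 mL-1) were incubated with peptide (for example 4, 16 or 64 µM) in sterile distilled water for 16 h at room temperature, in triplicate. Samples were then serially diluted and spread on peptide-free PDA to count CFU. Results are given as mean CFU mL-1 ± SD compared with a no-peptide control.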

Penicillium digitatum [6] = test: Fungicidal activity against Penicillium digitatum PHI-26 conidia assessed as inhibition of conidia viability incubated for 16 hr by colony count assay; assay type: functional, organism-based; outline: as §2
Penicillium digitatum [7] = test: Antimicrobial activity against Penicillium digitatum PHI-26 assessed as inhibition of orange postharvest decay progression at 32 uM pre-incubated with fungal conidia for 16 hr by orange fruit decay assay; assay type: functional, organism-based; outline: as §1
Escherichia coli = test: Antimicrobial activity against Escherichia coli DH5[alpha] assessed as microbial growth inhibition after 4 days by microtiter plate assay; assay type: functional; conditions: 96 h
Outline: (§3)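 Microtiter dose–response assay, as previously described. Peptide stocks were 1 mM in 5 mM MOPS pH 7. P. digitatum conidia came from 7–10-day PDA cultures grown at 24 °C and were counted with a hematocytometer. Yeast (YPD, 30 °C) and E. coli (LB, 37 °C) were grown to stationary phase and diluted. Growth was read as OD492 in triplicate. MIC: lowest concentration with no growth after 4 days in all independent experiments, each repeated at least three times.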

Saccharomyces cerevisiae = test: Antimicrobial activity against Saccharomyces cerevisiae FY1679 assessed as microbial growth inhibition after 4 days by microtiter plate assay; assay type: functional; conditions: FY1679, 96 h; outline: as §3
Penicillium digitatum [8] = test: Antimicrobial activity against Penicillium digitatum PHI-26 assessed as microbial growth inhibition after 4 days by microtiter plate assay; assay type: functional; outline: as §3
Penicillium digitatum [9] = test: Antimicrobial activity against Penicillium digitatum PHI-26 assessed as inhibition of orange postharvest decay progression progression at 32 uM measured 7 days post fungal inoculation by orange fruit decay assay; assay type: functional, organism-based
Outline: (§4)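 Navelina sweet oranges were wounded about 3 mm deep at four equatorial sites. Each wound received 5 µL of 10^4 conidia mL-1 of PHI-26 mixed with peptide in water, inoculated either at once or after 16 h at room temperature. There were three replicas of five fruits, held at 20 °C and 90% RH. Infected wounds were scored at 3, 5 and 7 dpi as mean % ± SD, with Tukey separation.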

Penicillium digitatum [10] = test: Antimicrobial activity against Penicillium digitatum PHI-26 assessed as inhibition of orange postharvest decay progression at 32 uM by orange fruit decay assay; assay type: functional, organism-based; outline: as §4

Compound	Activity [1]	Activity [2]	inhibition at 2 µM (Penicillium digitatum [3])	inhibition (Penicillium digitatum [4])	fold change (FC) (Penicillium digitatum [5])	inhibition (Penicillium digitatum [6])	inhibition (Penicillium digitatum [7])	MIC (Escherichia coli)	MIC (Saccharomyces cerevisiae)	MIC (Penicillium digitatum [8]; PHI-26, 96 h)	MIC (Penicillium digitatum [8])	inhibition (Penicillium digitatum [5])	inhibition (Penicillium digitatum [9])	inhibition (Penicillium digitatum [10])
CC(=O)N[C@@H](Cc1cnc[nH]1)C(=O)N[C@@H](CCCNC(=N)N)C(=O)N[C@@H](CCCCN)C(=O)N[C@@H](CCCCN)C(=O)N[C@@H](Cc1c[nH]c2ccccc12)C(=O)N[C@@H](Cc1ccccc1)C(=O)N[C@@H](Cc1c[nH]c2ccccc12)C(N)=O	Non-toxic	Non-toxic	> 50%	Active	2	Active	Active	16 µM (≈ 18.1 µg/mL)	16 µM (≈ 18.1 µg/mL)	4 µM (≈ 4.51 µg/mL)				
CC(=O)N[C@@H](CCCNC(=N)N)C(=O)N[C@@H](CCCNC(=N)N)C(=O)N[C@@H](CCCCN)C(=O)N[C@@H](CCCCN)C(=O)N[C@@H](Cc1c[nH]c2ccccc12)C(=O)N[C@@H](Cc1ccccc1)C(=O)N[C@@H](Cc1c[nH]c2ccccc12)C(N)=O	Non-toxic	Non-toxic		Active	2	Active	Active	8 µM (≈ 9.18 µg/mL)	16 µM (≈ 18.4 µg/mL)	4 µM (≈ 4.59 µg/mL)				
CC(=O)N[C@H](CCCNC(=N)N)C(=O)N[C@H](CCCNC(=N)N)C(=O)N[C@H](CCCCN)C(=O)N[C@H](CCCCN)C(=O)N[C@H](Cc1c[nH]c2ccccc12)C(=O)N[C@H](Cc1ccccc1)C(=O)N[C@H](Cc1c[nH]c2ccccc12)C(N)=O											Active			
CC(=O)N[C@H](Cc1cnc[nH]1)C(=O)N[C@H](CCCNC(=N)N)C(=O)N[C@H](CCCCN)C(=O)N[C@H](CCCCN)C(=O)N[C@H](Cc1c[nH]c2ccccc12)C(=O)N[C@H](Cc1ccccc1)C(=O)N[C@H](Cc1c[nH]c2ccccc12)C(N)=O											Active			
CC[C@H](C)[C@H](NC(C)=O)C(=O)N[C@@H](CC(C)C)C(=O)N1CCC[C@H]1C(=O)N[C@@H](Cc1c[nH]c2ccccc12)C(=O)N[C@@H](CCCCN)C(=O)N[C@@H](Cc1c[nH]c2ccccc12)C(=O)N1CCC[C@H]1C(=O)N[C@@H](Cc1c[nH]c2ccccc12)C(=O)N[C@@H](Cc1c[nH]c2ccccc12)C(=O)N1CCC[C@H]1C(=O)N[C@@H](Cc1c[nH]c2ccccc12)C(=O)N[C@@H](CCCNC(=N)N)C(=O)N[C@@H](CCCNC(=N)N)C(N)=O [Indolicidin]				Active		Active						Active		
CC[C@H](C)[C@H](NC(=O)[C@H](CCCCN)NC(=O)[C@H](CCCCN)NC(=O)[C@H](Cc1ccccc1)NC(=O)[C@H](CC(C)C)NC(=O)[C@H](CCCCN)NC(=O)[C@@H](N)CCCCN)C(=O)N[C@@H](CC(C)C)C(=O)N[C@@H](CCCCN)C(=O)N[C@@H](Cc1ccccc1)C(=O)N[C@@H](CC(C)C)C(N)=O [KKLFKKILKFL-NH2]		Toxic				Active		4 µM (≈ 5.62 µg/mL)	16 µM (≈ 22.5 µg/mL)	4 µM (≈ 5.62 µg/mL)		Active		
CC[C@H](C)[C@H](NC(=O)[C@H](CCCCN)NC(=O)[C@H](CCCCN)NC(=O)[C@H](Cc1ccccc1)NC(=O)[C@H](CC(C)C)NC(=O)[C@H](CCCCN)NC(=O)[C@@H](N)CCCCN)C(=O)N[C@@H](CC(C)C)C(=O)N[C@@H](CCCCN)C(=O)N[C@H](C(=O)N[C@@H](CC(C)C)C(N)=O)C(C)C [KKLFKKILKVL-NH2]		Toxic				Active		4 µM (≈ 5.43 µg/mL)	16 µM (≈ 21.7 µg/mL)	4 µM (≈ 5.43 µg/mL)		Active		
CC[C@H](C)[C@H](NC(=O)CN)C(=O)NCC(=O)N[C@@H](C)C(=O)N[C@H](C(=O)N[C@@H](CC(C)C)C(=O)N[C@@H](CCCCN)C(=O)N[C@H](C(=O)N[C@@H](CC(C)C)C(=O)N[C@H](C(=O)N[C@H](C(=O)NCC(=O)N[C@@H](CC(C)C)C(=O)N1CCC[C@H]1C(=O)N[C@@H](C)C(=O)N[C@@H](CC(C)C)C(=O)N[C@H](C(=O)N[C@@H](CO)C(=O)N[C@@H](Cc1c[nH]c2ccccc12)C(=O)N[C@H](C(=O)N[C@@H](CCCCN)C(=O)N[C@@H](CCCNC(=N)N)C(=O)N[C@@H](CCCCN)C(=O)N[C@@H](CCCNC(=N)N)C(=O)N[C@@H](CCC(N)=O)C(=O)N[C@@H](CCC(N)=O)C(N)=O)[C@@H](C)CC)[C@@H](C)CC)[C@@H](C)O)[C@@H](C)O)C(C)C)C(C)C [MELITTIN]		Toxic		inactive		inactive	inactive		16 µM (≈ 45.5 µg/mL)	2 µM (≈ 5.69 µg/mL)		inactive	Active	inactive
Ac-RFWWFRRR-NH2	Non-toxic			Active	2	Active	Active	8 µM	32 µM	4 µM				Active
Ac-RKKWFW-NH2	Non-toxic	Non-toxic			2	Active	Active	32 µM	32 µM	4 µM				

— ChEMBL document CHEMBL3046112, “Comparative study of antimicrobial peptides to control citrus postharvest decay caused by Penicillium digitatum” (J Agric Food Chem, 2007)
